Data on 31 compounds can be found in ChEMBL document CHEMBL5344479, “N-Arylsulfonamide-based adenosine analogues to target RNA cap N7-methyltransferase nsp14 of SARS-CoV-2” (RSC Med Chem, 2024).

Experiment [1] concerns the target Replicase polyprotein 1ab (Severe acute respiratory syndrome coronavirus 2) (UniProt P0DTD1). The experiment can be described thus: Inhibition of N-terminal hexa-histidine tagged recombinant SARS-CoV-2 nsp14 RNA cap N7-methyltransferase activity expressed in Escherichia coli C2566 assessed as residual enzyme activity using GpppAC4 synthetic RNA and [3H]-SAM as substrate at 50 uM incubated for 30 mins by filter binding assay based liquid scintillation counter analysis relative to control. Put shortly:
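Recombinant nsp14 (10 nM), purified by cobalt IMAC and size exclusion, was premixed with compound at 50 µM (2.5% final DMSO). Then 0.7 µM GpppAC4 RNA, 1.9 µM SAM and 0.1 µM 3H-SAM were added in 40 mM Tris-HCl pH 8.0, 1 mM DTT, 1 mM MgCl2. After 30 min at 30 °C, reactions were stopped by 10-fold ice-cold water dilution, DEAE-filtered, washed and scintillation-counted.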

Experiment [2] addresses Replicase polyprotein 1ab (Severe acute respiratory syndrome coronavirus 2, UniProt P0DTD1). The experiment can be described thus: Inhibition of N-terminal hexa-histidine tagged recombinant SARS-CoV-2 nsp14 RNA cap N7-methyltransferase activity expressed in Escherichia coli C2566 using GpppAC4 synthetic RNA and [3H]-SAM as substrate incubated for 30 mins by filter binding assay based liquid scintillation counter analysis.

Take `CCN(CCNS(=O)(=O)c1ccc(C)cc1)C[C@H]1O[C@@H](n2cnc3c(N)ncnc32)[C@H](O)[C@@H]1O`: the Activity in experiment [1] worked out at 66%.

As for `CCN(CCNS(=O)(=O)c1ccc(C(F)(F)F)cc1)C[C@H]1O[C@@H](n2cnc3c(N)ncnc32)[C@H](O)[C@@H]1O`, in experiment [1], the Activity was determined as 83%.

Take `CCN(CCNS(=O)(=O)c1ccc(C#N)cc1)C[C@H]1O[C@@H](n2cnc3c(N)ncnc32)[C@H](O)[C@@H]1O`: the Activity in experiment [1] stood at 67%.

One may read the IC50 as the concentration that gives 50% inhibition. Regarding `Nc1ncnc2c1ncn2[C@@H]1O[C@H](CSCCNS(=O)(=O)c2ccc([N+](=O)[O-])cc2)[C@@H](O)[C@H]1O`, the Activity in experiment [1] was found to be 9%. In experiment [2], the IC50 is 4.7 µM.

As to `Nc1ncnc2c1ncn2[C@@H]1O[C@H](CS(=O)(=O)CCNS(=O)(=O)c2ccccc2)[C@@H](O)[C@H]1O`, the Activity in experiment [1] worked out at 48%. Besides, in experiment [2], the IC50 came to 23.3 µM.

Turning to `CCN(CCNS(=O)(=O)c1ccc([N+](=O)[O-])cc1)C[C@H]1O[C@@H](n2cnc3c(N)ncnc32)[C@H](O)[C@@H]1O`, the Activity in experiment [1] amounted to 57%.

Take `Cc1ccc(S(=O)(=O)NCc2cn(C[C@H]3O[C@@H](n4cnc5c(N)ncnc54)[C@H](O)[C@@H]3O)nn2)cc1`: the Activity in experiment [1] was found to be 50%.

Turning to `Nc1ncnc2c1ncn2[C@@H]1O[C@H](Cn2cc(CNS(=O)(=O)c3ccc(Cl)cc3)nn2)[C@@H](O)[C@H]1O`, the Activity in experiment [1] worked out at 72%.

With `CCN(Cc1cn(C[C@H]2O[C@@H](n3cnc4c(N)ncnc43)[C@H](O)[C@@H]2O)nn1)S(=O)(=O)c1ccc(OC)cc1`, the Activity in experiment [1] is 60%.

On to `Nc1ncnc2c1ncn2[C@@H]1O[C@H](CS(=O)(=O)CCNS(=O)(=O)c2ccc([N+](=O)[O-])cc2)[C@@H](O)[C@H]1O`, for which the Activity in experiment [1] was found to be 27%. In experiment [2], the 50% inhibitory concentration (IC50) was determined as 27.4 µM.

As to `N#Cc1ccc(S(=O)(=O)NCCSC[C@H]2O[C@@H](n3cnc4c(N)ncnc43)[C@H](O)[C@@H]2O)cc1`, the Activity in experiment [1] was found to be 21%. For the same compound, the IC50 in experiment [2] turned out to be 15.6 µM.

As to `Nc1ncnc2c1ncn2[C@@H]1O[C@H](CSCCNS(=O)(=O)c2ccc(C(F)(F)F)cc2)[C@@H](O)[C@H]1O`, the Activity in experiment [1] came out at 7%. For the same compound, the IC50 in experiment [2] is 7.3 µM.

In the case of `COc1ccc(S(=O)(=O)NCc2cn(C[C@H]3O[C@@H](n4cnc5c(N)ncnc54)[C@H](O)[C@@H]3O)nn2)cc1`, the Activity in experiment [1] is 63%.

With `CCN(Cc1cn(C[C@H]2O[C@@H](n3cnc4c(N)ncnc43)[C@H](O)[C@@H]2O)nn1)S(=O)(=O)c1ccc(C(F)(F)F)cc1`, the Activity in experiment [1] is 47%.

As for `Nc1ncnc2c1ncn2[C@@H]1O[C@H](CSCCNS(=O)(=O)c2ccccc2)[C@@H](O)[C@H]1O`, the Activity in experiment [1] is 13%. Also, the half-inhibitory concentration (IC50) in experiment [2] was determined as 4.6 µM.

For `Nc1ncnc2c1ncn2[C@@H]1O[C@H](Cn2cc(CNS(=O)(=O)c3ccc(C(F)(F)F)cc3)nn2)[C@@H](O)[C@H]1O`, the Activity in experiment [1] is 81%.

As to `Nc1ncnc2c1ncn2[C@@H]1O[C@H](CSCCNS(=O)(=O)c2ccccc2[N+](=O)[O-])[C@@H](O)[C@H]1O`, the Activity in experiment [1] came out at 0%. In addition, the IC50 in experiment [2] stood at 2.04 µM.

As for `CCN(CCNS(=O)(=O)c1ccccc1)C[C@H]1O[C@@H](n2cnc3c(N)ncnc32)[C@H](O)[C@@H]1O`, in experiment [1], the Activity was determined as 87%.

Take `Cc1ccc(S(=O)(=O)NCCSC[C@H]2O[C@@H](n3cnc4c(N)ncnc43)[C@H](O)[C@@H]2O)cc1`: in experiment [1], the Activity was 10%. Moreover, the IC50 in experiment [2] was determined as 2.2 µM.

Turning to `Cc1ccc(S(=O)(=O)NCCS(=O)(=O)C[C@H]2O[C@@H](n3cnc4c(N)ncnc43)[C@H](O)[C@@H]2O)cc1`, in experiment [1], the Activity turned out to be 38%. In addition, the IC50 in experiment [2] was found to be 49 µM.

As to `COc1ccc(S(=O)(=O)NCCSC[C@H]2O[C@@H](n3cnc4c(N)ncnc43)[C@H](O)[C@@H]2O)c([N+](=O)[O-])c1`, the Activity in experiment [1] came out at 0%. In addition, the IC50 in experiment [2] came out at 0.9 µM.

Regarding `CCN(Cc1cn(C[C@H]2O[C@@H](n3cnc4c(N)ncnc43)[C@H](O)[C@@H]2O)nn1)S(=O)(=O)c1ccc(F)cc1`, the Activity in experiment [1] is 93%.

Take `Cc1cccc(S(=O)(=O)NCc2cn(C[C@H]3O[C@@H](n4cnc5c(N)ncnc54)[C@H](O)[C@@H]3O)nn2)c1`: in experiment [1], the Activity came out at 82%.

Turning to `Nc1ncnc2c1ncn2[C@@H]1O[C@H](Cn2cc(CNS(=O)(=O)c3ccccc3)nn2)[C@@H](O)[C@H]1O`, the Activity in experiment [1] worked out at 59%.

As to `Nc1ncnc2c1ncn2[C@@H]1O[C@H](CS(=O)(=O)CCNS(=O)(=O)c2ccc(C(F)(F)F)cc2)[C@@H](O)[C@H]1O`, the Activity in experiment [1] was 37%. Moreover, the IC50 in experiment [2] is 38.4 µM.

As to `CCN(Cc1cn(C[C@H]2O[C@@H](n3cnc4c(N)ncnc43)[C@H](O)[C@@H]2O)nn1)S(=O)(=O)c1ccccc1`, the Activity in experiment [1] is 84%.

Turning to `Nc1ncnc2c1ncn2[C@@H]1O[C@H](CSCCNS(=O)(=O)c2ccc(Cl)cc2[N+](=O)[O-])[C@@H](O)[C@H]1O`, in experiment [1], the Activity was 2%. In experiment [2], the IC50 turned out to be 0.9 µM.

In the case of `CCN(Cc1cn(C[C@H]2O[C@@H](n3cnc4c(N)ncnc43)[C@H](O)[C@@H]2O)nn1)S(=O)(=O)c1ccc(Cl)cc1`, the Activity in experiment [1] turned out to be 69%.

On to `CCN(Cc1cn(C[C@H]2O[C@@H](n3cnc4c(N)ncnc43)[C@H](O)[C@@H]2O)nn1)S(=O)(=O)c1ccc(C)cc1`, for which, in experiment [1], the Activity was 59%.

Turning to `N#Cc1ccc(S(=O)(=O)NCCS(=O)(=O)C[C@H]2O[C@@H](n3cnc4c(N)ncnc43)[C@H](O)[C@@H]2O)cc1`, in experiment [1], the Activity is 42%. The 50% inhibitory concentration (IC50) in experiment [2] was 52.4 µM.

For `Nc1ncnc2c1ncn2[C@@H]1O[C@H](Cn2cc(CNS(=O)(=O)c3ccc(F)cc3)nn2)[C@@H](O)[C@H]1O`, in experiment [1], the Activity turned out to be 91%.
